Compound activity deposited in PubChem BioAssay by several laboratories.
This is a sample that favours compounds with a hit; in the whole collection about 4.1% have one here.
Autophagy mod – modulators of autophagy | MEF GFP-LC3 puncta imaging; test concentration mostly 10 µM | calls only at 10 µM (by protocol) | hit rate 0.98% among 190,000 | AID 463193;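 active = percentage of spot-positive cells more than 3 SD above its plate mean, without a fluorescence outlier flag or 80% toxicity; inconclusive = no clear call, values can overlap the other calls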;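 also: spot-positive cell cutoff set from DMSO-treated cells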
Redox H2O2 prof – compounds producing H2O2 with reducing agent – biochemical, NIH compound library profiling, artefact control for MLSCN library redox annotation, primary screen; activation, % at 10 µM; hit rate 0.03% among 200,000; DTT-dependent redox cycling H2O2, phenol red/HRP absorbance; 100% = 100 µM peroxide control, 0% = buffer;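 active = activation of at least 50% relative to the plate's high and low controls in the primary single-dose screen; inactive = activation below 50%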;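 also: compound incubated with DTT at 0.8 mM final as the reducing agent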
Dynein transport – dynein cargo transport inhibition. 3617.4 mouse cells, GR-EGFP nuclear translocation imaging; test concentration mostly 20 µM; stimulated with dexamethasone, 1 µM; active compounds read low. z-score, hits read low. hit rate 0.47% among 220,000. AID 1381;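 active = plate z-score of nuclear minus cytoplasmic receptor signal below a set negative limit, without overly bright fluorescence or cell loss, cut at about -3.5 in these data, passing the limit was not always enough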;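 also: z-score of nuclear minus cytoplasmic ring GR-EGFP intensity difference per well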
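Buffer or medium: tet-free, stripped-serum medium; Also added: dexamethasone, 1.0 µM final; Technique: high-content fluorescence imaging after fixation; Times: 48 h induction, 1 h compound, 30 min dex at 37 °C; Read-out: per-cell GR-EGFP intensity, nucleus versus surrounding cytoplasmic ring, well-averaged.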
ROMK mod – human ROMK K+ channel modulation, primary screen; B-score at 10 µM; P48048; hit rate 2% among 130,000; Tet-inducible ROMK, thallium flux fluorescence; actives lie on both sides; AID 1918;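 active = signal ratio slope over the read window, or its plate-corrected B-score, at least 3 SD from the plate mean, either direction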;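 also: B-score of the F/F0 ratio slope over 7 to 12 s after thallium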
Target sequence (P48048 whole entry, looked up): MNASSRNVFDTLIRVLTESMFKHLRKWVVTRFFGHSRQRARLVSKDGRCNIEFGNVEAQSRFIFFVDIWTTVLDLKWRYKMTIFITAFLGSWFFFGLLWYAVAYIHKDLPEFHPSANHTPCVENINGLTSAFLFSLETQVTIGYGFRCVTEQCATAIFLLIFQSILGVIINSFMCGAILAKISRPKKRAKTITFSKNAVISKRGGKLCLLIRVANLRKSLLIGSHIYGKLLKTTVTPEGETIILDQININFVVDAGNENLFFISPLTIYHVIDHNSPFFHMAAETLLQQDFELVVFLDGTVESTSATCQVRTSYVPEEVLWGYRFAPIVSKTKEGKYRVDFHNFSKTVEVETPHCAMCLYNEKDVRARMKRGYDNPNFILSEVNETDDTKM
Cl transport mod – modulates chloride dependent transport by human KCC2 | Q9H2X9 | KCC2 cells, thallium flux FluoZin-2 fluorescence | B-score of Tl+ flux slope (higher = more flux/activation; lower = inhibition) at 10 µM | hit rate 2.2% among 190,000;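 active = thallium flux slope and its plate-corrected score both differing from the plate sample mean at a set confidence after two filtering rounds, in either direction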;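 also: slope of fluorescence scaled to starting intensity during 10 to 20 s after thallium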
KCC2 sec1 – KCC2 (human) modulation, secondary assay; shares compounds with Cl transport mod; HEK293-KCC2, thallium flux, FluoZin2 fluorescence; active compounds read high; normalised thallium flux (F/F0 slope) at 10 µM; hit rate 15% among 3,700;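 active = thallium flux slope above the same plate's solvent-only control mean plus 3 SD; inconclusive = the two replicate wells disagree; inactive = no significant difference from solvent-only control wells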
KCC2 bumet counter – thallium flux persisting under bumetanide in KCC2 cells, counter-screen secondary assay | shares compounds with Cl transport mod | normalized thallium flux at 10 µM | hit rate 49% among 3,700 | HEK293-KCC2 + bumetanide/ouabain, thallium flux FluoZin2; active compounds read high;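 active = thallium entry rate above the same plate's blocked-transporter control wells by more than 3 SD; inconclusive = the two repeat wells disagree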;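 also: raw slope of fluorescence over initial fluorescence between 10 and 20 s after thallium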
KCC2 secondary2 – KCC2 (human) modulation, second secondary assay; shares compounds with Cl transport mod; HEK293-KCC2, thallium flux FluoZin2 fluorescence; actives lie on both sides; F/F0 rise rate, 10–20 s post-thallium; normalized thallium flux at 10 µM; hit rate 23% among 3,700;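 active = thallium flux slope more than 3 SD above or below the plate's solvent-only control mean, mostly below; inconclusive = the two repeat wells disagreed; inactive = no significant shift from solvent-only controls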;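 also: raw slope with 0.1% DMSO as baseline and bumetanide as block control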
HEK counter1 – counter-screen for KCC2 modulators: effect in parental HEK293 cells; AID 1716; thallium flux rate (normalised fluorescence) at 10 µM; shares compounds with Cl transport mod; hit rate 46% among 3,700; thallium flux FluoZin2, ouabain; baseline-ratio fluorescence slope, 10–20 s after thallium;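 active = thallium flux rate significantly above the same plate's solvent-only control wells, beyond their mean plus 3 SD; inconclusive = the two replicate wells gave conflicting results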
KCC2 ouabain – confirmation of human KCC2 modulators with ouabain. shares compounds with Cl transport mod. HEK293-KCC2, thallium flux FluoZin2 fluorescence; bidirectional: low = inhibitor, high = activator. raw Tl+ flux slope (below DMSO = inhibition, above = activation) at 10 µM. hit rate 48% among 3,700. AID 1717;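 active = thallium flux slope beyond 3 SD from same-plate DMSO control mean in most replicates, usually higher, sometimes lower; inconclusive = repeat tests gave conflicting results; inactive = no significant difference from controls in most replicates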;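 also: slope of initial-normalized fluorescence between seconds 10 and 20 after thallium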
HEK293 Tl flux2 – parental HEK flux effect, counter-screen 2; thallium flux slope at 10 µM; shares compounds with Cl transport mod; AID 1718; hit rate 33% among 3,700; HEK293 parental, thallium flux FluoZin-2 fluorescence slope;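 active = thallium flux slope above the same plate's solvent-control mean plus 3 SD in both duplicate wells; inconclusive = duplicate wells that disagreed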;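 also: run without ouabain in cells lacking the KCC2 cotransporter; slope of fluorescence scaled to its starting value between 10 and 20 s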
Active calls of the source: *; i = inactive; ? = inconclusive; / = not tested or not shown.

SMILES	Autophagy mod	Redox H2O2 prof	Dynein transport	ROMK mod	Cl transport mod	KCC2 sec1	KCC2 bumet counter	KCC2 secondary2	HEK counter1	KCC2 ouabain	HEK293 Tl flux2
CCN(CC)c1ccc(/C=C2\CCC(/C=C(\C#N)C(=O)Nc3ccccc3F)=C2N2CCOCC2)cc1	i	8	-0.65	0.3	0.44	/	/	/	/	/	/
COn1c(SC2CCCCC2)nc2ccccc2c1=O	i	1	0.1	-1.1	2.6*	?	0.014*	0.027	0.012*	?	0.0099
CC(=O)N1CC=C2C(C#N)=C(N)C(C#N)(C#N)[C@H](c3ccoc3)[C@H]2C1	i	0	-0.64	-0.75	0.51	/	/	/	/	/	/
CN(C)C(=O)c1ccc(N/C=C(\C=O)c2nc3ccccc3o2)cc1	i	0	2.1	/	-0.12	/	/	/	/	/	/
C=CCC(CC(O)COCCC)C(=O)NNC(=S)Nc1ccccc1 (stereo unspecified)	/	/	0.63	1.3	-1.2	/	/	/	/	/	/
CCOc1ccc(S(=O)(=O)NCCCN2CCCC2=O)cc1	i	-2	0.6	0.84	0.32	/	/	/	/	/	/
COc1ccccc1N1CCN(CCCC(=O)c2ccc(F)cc2)CC1	i	-2	0.37	-1.2	/	/	/	/	/	/	/
COc1cc2c(cc1NC(=O)CSc1ccccn1)oc1ccccc12	i	0	-0.24	0.33	-4.8*	0.008	0.0059	0.028	0.007	0.019	0.0085
O=C1NCC(COCc2ccco2)O1 (stereo unspecified)	i	1	-0.51	-0.28	-4.8*	0.017	0.0049	0.027	?	0.017	0.012
Cc1nc(SC2CC(=O)N(c3ccccc3)C2=O)nc2c1CCCC2 (stereo unspecified)	i	-4	-0.33	-0.35	/	0.0062	0.0038	0.026*	?	0.016*	0.01
Cc1cccc2sc(NC(=O)c3cc(S(=O)(=O)N(C)C)ccc3N3CCCC3)nc12	i	-1	-0.23	-0.76	-1.2	/	/	/	/	/	/
CC(C)OC(=O)c1ccc(N)cc1	i	0	-0.21	0.55	0.32	/	/	/	/	/	/
O=C(O)CCCCNS(=O)(=O)/C=C/c1ccccc1	i	-2	0.03	0.1	1.6	/	/	/	/	/	/
CCCCC(CCC(=O)Nc1cc([N+](=O)[O-])ccc1O)C(=O)O (stereo unspecified)	i	-1	0.18	0.8	1.5	/	/	/	/	/	/
O=c1cc(-c2ccccc2)nc2c(-c3ccccc3)c(C(F)(F)F)[nH]n12	/	/	1.3	/	3.8*	0.0099	0.014*	0.033	0.011*	0.022	0.0091
CCC1(c2ccc(Cl)cc2)NC(=S)N(c2ccc(C)cc2)N1 (stereo unspecified)	i	0	-0.27	0.68	52*	0.041*	0.096*	?	0.083*	0.074*	0.028*
Cc1ccc(Cn2c(SCC(=O)Nc3cc(C)on3)nc3ccccc3c2=O)cc1	i	0	-0.8	0.039	/	0.0065	0.0054	?	0.016*	0.027*	0.019*
CCCCCCCN1N=C(C)C(C(=O)c2ccccc2)C1=O (stereo unspecified)	i	-2	0.77	0.95	3.1*	0.008	0.024*	?	0.014*	0.03*	0.017*
C#CCNC(=O)C1=C[C@H](c2ccc(Br)cc2)[C@@H](CCCO)[C@H](OCC)O1	i	0	0.57	/	-0.18	/	/	/	/	/	/
